Measurements taken from ChEMBL document CHEMBL2434855, “Aggrecanase-2 inhibitors based on the acylthiosemicarbazide zinc-binding group” (Eur J Med Chem, 2013).

Tests used:
[1] = biological target: T1, Matrix metalloproteinase-9 (Homo sapiens, UniProt P14780); test: Inhibition of human MMP-9 using NFF-2 as substrate after 90 mins
Stromelysin-1 [2] = biological target: T2, Stromelysin-1 (Homo sapiens, UniProt P08254); test: Inhibition of human MMP-3 using NFF-2 as substrate after 30 mins
Target sequence in this assay (P08254 whole entry): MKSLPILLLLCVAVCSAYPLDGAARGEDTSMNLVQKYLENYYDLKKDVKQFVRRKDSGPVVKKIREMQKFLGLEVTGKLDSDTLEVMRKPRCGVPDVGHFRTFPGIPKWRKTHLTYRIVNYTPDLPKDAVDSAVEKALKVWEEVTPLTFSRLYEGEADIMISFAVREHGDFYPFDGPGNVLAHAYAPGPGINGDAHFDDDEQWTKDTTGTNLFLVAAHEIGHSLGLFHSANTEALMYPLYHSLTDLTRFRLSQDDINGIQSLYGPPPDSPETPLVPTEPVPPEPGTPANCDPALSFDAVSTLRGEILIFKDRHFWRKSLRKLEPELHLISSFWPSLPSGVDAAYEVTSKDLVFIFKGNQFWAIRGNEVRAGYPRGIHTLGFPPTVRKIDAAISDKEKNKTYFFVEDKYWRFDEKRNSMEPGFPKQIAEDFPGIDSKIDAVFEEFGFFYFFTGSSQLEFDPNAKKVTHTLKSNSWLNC

[3] = biological target: T3, A disintegrin and metalloproteinase with thrombospondin motifs 5 (Homo sapiens) (UniProt Q9UNA0); test: Inhibition of human recombinant ADAMTS-5 using bovine articular aggrecan as substrate incubated 20 mins prior to substrate addition measured after 48 hrs by spectrophotometry
T3 sequence (whole entry): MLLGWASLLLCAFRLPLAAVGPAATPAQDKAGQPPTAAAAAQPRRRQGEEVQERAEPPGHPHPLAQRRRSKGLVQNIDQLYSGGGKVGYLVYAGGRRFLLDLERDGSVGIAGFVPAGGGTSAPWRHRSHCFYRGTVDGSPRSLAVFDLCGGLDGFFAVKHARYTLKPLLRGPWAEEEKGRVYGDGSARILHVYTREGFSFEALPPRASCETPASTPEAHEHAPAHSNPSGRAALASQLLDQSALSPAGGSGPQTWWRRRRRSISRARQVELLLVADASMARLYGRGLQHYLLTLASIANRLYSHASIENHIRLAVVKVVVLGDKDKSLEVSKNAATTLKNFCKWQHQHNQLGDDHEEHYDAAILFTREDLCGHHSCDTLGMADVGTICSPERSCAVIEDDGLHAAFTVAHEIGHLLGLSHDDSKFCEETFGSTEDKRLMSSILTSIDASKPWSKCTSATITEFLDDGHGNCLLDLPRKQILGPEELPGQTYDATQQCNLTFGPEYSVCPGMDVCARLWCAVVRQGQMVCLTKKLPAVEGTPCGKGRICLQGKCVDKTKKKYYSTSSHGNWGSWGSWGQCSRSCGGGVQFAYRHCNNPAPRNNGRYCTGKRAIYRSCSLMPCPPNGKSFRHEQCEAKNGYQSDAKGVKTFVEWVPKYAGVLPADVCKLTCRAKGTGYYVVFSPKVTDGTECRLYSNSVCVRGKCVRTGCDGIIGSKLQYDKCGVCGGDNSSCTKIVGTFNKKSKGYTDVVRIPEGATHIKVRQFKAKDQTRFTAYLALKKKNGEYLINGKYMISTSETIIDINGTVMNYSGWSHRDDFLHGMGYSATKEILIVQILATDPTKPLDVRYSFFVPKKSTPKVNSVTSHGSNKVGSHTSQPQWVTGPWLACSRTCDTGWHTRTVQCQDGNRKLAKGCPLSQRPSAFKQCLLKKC
Summary of the method: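 ADAMTS-5 (3.4 µL of 600 nM stock) was pre-incubated 20 min at 37 °C with compound or 4% DMSO vehicle in Tris/NaCl/CaCl₂/Brij35, pH 7.5. Bovine articular aggrecan (50 µg/mL final) was added for 48 h at 37 °C, then stopped with EDTA. Samples were bound to PVDF and digested with chondroitinase ABC and keratanase. The ARGSVIL neoepitope was detected by BC-3 ELISA with TMB, read at 450 nm.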

[4] = biological target: Disintegrin and metalloproteinase domain-containing protein 17 (Homo sapiens, UniProt P78536); test: Inhibition of human TACE at 10 uM after 5 mins
Collagenase 3 = Collagenase 3 (Homo sapiens, UniProt P45452); test: Inhibition of human MMP-13 after 10 mins
[5] = biological target: T1, Matrix metalloproteinase-9; test: Inhibition of human MMP-9 using NFF-2 as substrate at 10 uM after 90 mins
[6] = biological target: Macrophage metalloelastase (Homo sapiens, UniProt P39900); test: Inhibition of human MMP-12 after 60 mins
Neutrophil collagenase = Neutrophil collagenase (Homo sapiens, UniProt P22894); test: Inhibition of human MMP-8 using Mca-Pro-Cha-Gly-Nva-His-Ala-Dpa-NH2 as substrate after 120 mins
Stromelysin-1 [7] = biological target: T2, Stromelysin-1; test: Inhibition of human MMP-3 using NFF-2 as substrate at 10 uM after 30 mins
Target sequence in this assay (P08254 100-477 limits assumed): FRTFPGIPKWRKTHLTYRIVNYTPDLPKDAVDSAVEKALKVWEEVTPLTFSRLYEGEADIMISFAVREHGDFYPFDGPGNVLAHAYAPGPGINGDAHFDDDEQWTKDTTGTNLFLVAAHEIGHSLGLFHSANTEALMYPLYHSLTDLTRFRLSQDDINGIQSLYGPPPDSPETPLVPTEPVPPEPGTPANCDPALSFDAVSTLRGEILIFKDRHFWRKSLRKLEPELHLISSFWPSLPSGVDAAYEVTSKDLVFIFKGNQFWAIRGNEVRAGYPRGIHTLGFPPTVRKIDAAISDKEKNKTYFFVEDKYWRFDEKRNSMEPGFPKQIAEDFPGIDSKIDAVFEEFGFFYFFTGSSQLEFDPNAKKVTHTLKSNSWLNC

[8] = biological target: T4, Interstitial collagenase (Homo sapiens) (UniProt P03956); test: Inhibition of human MMP-1 using DNP-Pro-Cha-Gly-Cys(Me)-His-Ala-Lys(n-Me-Abz)-NH2 as substrate at 10 uM after 40 mins
T4 sequence (whole entry): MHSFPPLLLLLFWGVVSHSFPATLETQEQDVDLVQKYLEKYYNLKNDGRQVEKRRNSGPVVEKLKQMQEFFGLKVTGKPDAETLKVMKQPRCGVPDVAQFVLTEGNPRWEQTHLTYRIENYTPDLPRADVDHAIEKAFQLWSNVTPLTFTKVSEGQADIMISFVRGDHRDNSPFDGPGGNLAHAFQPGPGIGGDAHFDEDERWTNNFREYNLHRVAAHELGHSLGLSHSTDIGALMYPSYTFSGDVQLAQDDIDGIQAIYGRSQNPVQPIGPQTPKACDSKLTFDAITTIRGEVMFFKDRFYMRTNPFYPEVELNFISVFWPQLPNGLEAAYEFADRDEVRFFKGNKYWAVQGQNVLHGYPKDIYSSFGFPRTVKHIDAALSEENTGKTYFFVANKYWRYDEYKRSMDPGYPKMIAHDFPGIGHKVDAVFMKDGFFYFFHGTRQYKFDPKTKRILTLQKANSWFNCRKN

T1 sequence (P14780 whole entry): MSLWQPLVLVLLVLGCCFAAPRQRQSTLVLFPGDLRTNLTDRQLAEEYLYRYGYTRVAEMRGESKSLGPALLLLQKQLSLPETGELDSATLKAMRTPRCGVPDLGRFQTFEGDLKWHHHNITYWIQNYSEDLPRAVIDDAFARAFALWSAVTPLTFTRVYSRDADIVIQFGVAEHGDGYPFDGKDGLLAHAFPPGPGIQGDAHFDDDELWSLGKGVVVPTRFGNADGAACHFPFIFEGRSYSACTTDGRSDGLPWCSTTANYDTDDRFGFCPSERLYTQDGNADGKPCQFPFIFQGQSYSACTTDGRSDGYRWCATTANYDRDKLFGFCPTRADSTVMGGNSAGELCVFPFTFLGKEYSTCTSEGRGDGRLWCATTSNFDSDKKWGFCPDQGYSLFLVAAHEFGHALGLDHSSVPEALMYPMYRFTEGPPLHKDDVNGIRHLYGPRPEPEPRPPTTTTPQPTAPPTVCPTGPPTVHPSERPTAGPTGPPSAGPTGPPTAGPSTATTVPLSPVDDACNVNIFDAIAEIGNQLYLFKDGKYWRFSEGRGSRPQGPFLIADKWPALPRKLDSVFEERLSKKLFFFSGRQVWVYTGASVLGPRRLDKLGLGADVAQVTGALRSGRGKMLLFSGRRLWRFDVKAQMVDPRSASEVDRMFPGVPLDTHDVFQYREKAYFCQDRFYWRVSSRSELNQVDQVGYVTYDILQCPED
Chain of Macrophage metalloelastase (P39900 whole entry): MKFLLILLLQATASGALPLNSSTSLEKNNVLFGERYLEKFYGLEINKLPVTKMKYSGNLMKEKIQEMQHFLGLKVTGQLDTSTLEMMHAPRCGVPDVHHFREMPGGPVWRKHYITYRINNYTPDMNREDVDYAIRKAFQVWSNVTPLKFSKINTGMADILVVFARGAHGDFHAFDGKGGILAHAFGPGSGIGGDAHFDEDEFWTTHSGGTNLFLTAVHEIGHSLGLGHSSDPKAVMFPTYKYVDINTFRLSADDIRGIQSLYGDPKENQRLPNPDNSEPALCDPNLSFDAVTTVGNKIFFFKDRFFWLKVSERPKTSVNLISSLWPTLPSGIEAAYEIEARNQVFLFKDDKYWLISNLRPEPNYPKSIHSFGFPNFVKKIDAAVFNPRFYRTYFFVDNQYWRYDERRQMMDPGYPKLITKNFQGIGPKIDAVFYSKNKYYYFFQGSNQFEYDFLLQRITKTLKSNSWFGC
Chain of Disintegrin and metalloproteinase domain-containing protein 17 (P78536 whole entry, the tested form may be a part): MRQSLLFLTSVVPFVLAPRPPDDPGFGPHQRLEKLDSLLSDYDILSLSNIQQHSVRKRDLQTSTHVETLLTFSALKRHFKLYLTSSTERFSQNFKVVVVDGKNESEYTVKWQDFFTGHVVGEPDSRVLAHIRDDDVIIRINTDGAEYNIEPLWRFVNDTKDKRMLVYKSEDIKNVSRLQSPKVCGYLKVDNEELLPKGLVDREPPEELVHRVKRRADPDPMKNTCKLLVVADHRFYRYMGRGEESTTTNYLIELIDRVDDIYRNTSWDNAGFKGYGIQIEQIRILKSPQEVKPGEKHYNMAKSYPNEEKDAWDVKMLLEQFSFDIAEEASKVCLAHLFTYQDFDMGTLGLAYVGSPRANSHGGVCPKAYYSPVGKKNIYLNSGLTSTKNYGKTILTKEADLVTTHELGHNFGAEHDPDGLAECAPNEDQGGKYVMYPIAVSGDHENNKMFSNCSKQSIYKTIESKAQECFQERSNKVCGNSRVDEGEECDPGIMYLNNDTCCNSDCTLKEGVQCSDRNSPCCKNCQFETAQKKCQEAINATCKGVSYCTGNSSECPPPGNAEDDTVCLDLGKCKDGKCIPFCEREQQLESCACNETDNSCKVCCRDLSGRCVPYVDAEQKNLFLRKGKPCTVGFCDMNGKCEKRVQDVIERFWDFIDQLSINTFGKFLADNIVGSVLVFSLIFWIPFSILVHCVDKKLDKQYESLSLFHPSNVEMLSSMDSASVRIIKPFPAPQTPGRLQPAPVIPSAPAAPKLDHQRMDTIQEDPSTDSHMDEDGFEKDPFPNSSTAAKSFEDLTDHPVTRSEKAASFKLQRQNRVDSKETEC
Chain of Neutrophil collagenase (P22894 whole entry): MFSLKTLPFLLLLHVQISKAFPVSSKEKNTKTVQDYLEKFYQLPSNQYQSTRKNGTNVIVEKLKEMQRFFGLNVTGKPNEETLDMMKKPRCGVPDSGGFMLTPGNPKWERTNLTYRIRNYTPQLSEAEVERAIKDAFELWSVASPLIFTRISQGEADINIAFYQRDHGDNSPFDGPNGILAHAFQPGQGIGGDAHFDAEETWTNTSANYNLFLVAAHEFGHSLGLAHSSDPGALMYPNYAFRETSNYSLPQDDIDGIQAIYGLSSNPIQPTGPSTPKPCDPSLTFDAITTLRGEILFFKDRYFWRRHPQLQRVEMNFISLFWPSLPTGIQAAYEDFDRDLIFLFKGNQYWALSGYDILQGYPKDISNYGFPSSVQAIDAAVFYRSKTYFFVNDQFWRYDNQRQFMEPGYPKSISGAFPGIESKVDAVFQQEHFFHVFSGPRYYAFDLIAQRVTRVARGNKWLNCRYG

O=C(COc1ccc(Cl)cc1)NNC(=S)NCCCCC1CCCCC1
IC50 [1]: > 10 µM
IC50 (Stromelysin-1 [2]): > 10 µM
inhibition [3]: Dose-dependent effect
inhibition [4]: < 10%
IC50 (Collagenase 3): > 100 µM
inhibition [5]: < 10%
IC50 [6]: > 100 µM
IC50 (Neutrophil collagenase): 47 µM
inhibition (Stromelysin-1 [7]): < 10%
inhibition [8]: < 10%
